Series [1] is described as follows: folding enthalpy; higher = less favourable; fluorescence melt of hairpins on a sequencing array, two-state fit. The note with it: sodium 0.088 M. The procedure, abridged: (§1)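 Hairpins were imaged by Cy3 fluorescence on a sequenced MiSeq flow cell with annealed Cy3 and quencher oligos, in 50 mM Na-HEPES pH 8.0, 25 mM NaCl, in 2.5 °C steps up to 60 °C. Bootstrapped two-state fits of normalised signals gave melting temperature and folding enthalpy. Four replicates were combined by inverse variance, and fitted temperatures were raised by 9.35 °C to match UV melts.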

A short description of series [2]: melting temperature; fluorescence melt of hairpins on a sequencing array, two-state fit, raised by 9.35 °C to match UV melts. Particulars: sodium 0.088 M. The procedure, abridged:
as §1

We go through 55 sequences from the array DNA melting data of Ke et al. (doi:10.1101/2024.01.08.574731).

Consider GAACACGGAAACGTGCTC ((.((((....)))).)), for which, in series [1], the folding enthalpy was -18.6 kcal/mol. Further, in series [2], the Tm came out at 43 °C.
GAACAGGAAACTGTTC ((((((....)))))): the folding enthalpy in series [1] was -38.4 kcal/mol. The Tm in series [2] stood at 52.9 °C.
Consider GAACATCCGAAAGGATTC (((..(((....)))))), for which the folding enthalpy in series [1] is -11.7 kcal/mol. The Tm in series [2] was 26.3 °C.
On to GAACCACGAAAGTGATTC (((.(((....))).))), for which the folding enthalpy in series [1] is -23.9 kcal/mol. Also, in series [2], the Tm turned out to be 43.7 °C.
With GAACCACGAAAGTGCTTC (((.(((....))).))), the folding enthalpy in series [1] is -17.1 kcal/mol. The Tm in series [2] turned out to be 32.3 °C.
As to GAACCCCCGAAAGGGTTC (((..(((....)))))), the folding enthalpy in series [1] was -24 kcal/mol. Further, the Tm in series [2] worked out at 55 °C.
Turning to GAACCCGAAAGGGAGTTC ((((((....)))..))), the folding enthalpy in series [1] was -13.7 kcal/mol. Further, the Tm in series [2] is 40 °C.
For the sequence GAACCCGAAAGGGGATTC ((((((....)))..))), the folding enthalpy in series [1] is -16.6 kcal/mol. Also, the Tm in series [2] worked out at 42.9 °C.
On to GAACCCGAAAGGGGTTTC ((((((....)))..))), for which, in series [1], the folding enthalpy was -11.6 kcal/mol. Also, the Tm in series [2] turned out to be 46.9 °C.
For the sequence GAACCCGGAAACAGGTTC (((((.(....).))))), the folding enthalpy in series [1] was -25.9 kcal/mol. Further, the Tm in series [2] was 40 °C.
On to GAACCCGGAAACGGGCTC ((.((((....)))).)), for which the folding enthalpy in series [1] is -15.4 kcal/mol. Besides, the Tm in series [2] is 47.3 °C.
The corresponding values for GAACCGCGAAAGCGATTC (((.(((....))).))) are -24.8 kcal/mol and 47.8 °C.
The corresponding values for GAACCGCGAAAGCGTTC (((.(((....)))))) are -14.2 kcal/mol and 44 °C.
For the sequence GAACCTGGAAACAAGTTC ((((.((....)).)))), the folding enthalpy in series [1] is -15.9 kcal/mol. In addition, in series [2], the Tm was found to be 26.8 °C.
Take GAACGACGAAAGTCCTTC (((.(((....))).))): in series [1], the folding enthalpy is -14.3 kcal/mol. The Tm in series [2] worked out at 31.3 °C.
Consider GAACGAGGAAACTCGCTC ((.((((....)))).)), for which the folding enthalpy in series [1] was -20.5 kcal/mol. In series [2], the Tm is 38.9 °C.
In the case of GAACGCGGAAACGCGCTC ((.((((....)))).)), in series [1], the folding enthalpy was -15.1 kcal/mol. Besides, the Tm in series [2] is 50.3 °C.
With GAACGGCGAAAGCCATTC (((.(((....))).))), in series [1], the folding enthalpy is -16.8 kcal/mol. For the same sequence, in series [2], the Tm was found to be 44.2 °C.
As for GAACTACGAAAGTACTTC (((.(((....))).))), the folding enthalpy in series [1] is -9.53 kcal/mol. In series [2], the Tm came out at 25.9 °C.
As to GAACTAGGAAACCAGTTC (((((.(....).))))), the folding enthalpy in series [1] was -28.3 kcal/mol. Also, the Tm in series [2] turned out to be 33.9 °C.
For GAACTAGGAAACTAGTTC (((((((....))))))), the folding enthalpy in series [1] is -40.2 kcal/mol. Further, the Tm in series [2] was 53.8 °C.
On to GAACTCCGAAAGGAATTC (((.(((....))).))), for which the folding enthalpy in series [1] is -25.9 kcal/mol. In addition, the Tm in series [2] amounted to 37.5 °C.
For GAACTCCGAAAGGATTC (((.(((....)))))), the folding enthalpy in series [1] was -17 kcal/mol. In addition, the Tm in series [2] turned out to be 37.1 °C.
Turning to GAACTCGAAAGAGTTC ((((((....)))))), in series [1], the folding enthalpy is -39.3 kcal/mol. For the same sequence, the Tm in series [2] was determined as 61.6 °C.
Consider GAACTGCGAAAGCAATTC (((.(((....))).))), for which the folding enthalpy in series [1] was -21.7 kcal/mol. For the same sequence, the Tm in series [2] came to 36.7 °C.
The corresponding values for GAACTGGAAACAGTTC ((((((....)))))) are -32.4 kcal/mol and 53.9 °C.
Regarding GAACTGGGAAACCAGTTC (((((((....))))))), the folding enthalpy in series [1] was -40.7 kcal/mol. Also, the Tm in series [2] worked out at 61.7 °C.
Consider GAACTTGGAAACAAGTTC (((((((....))))))), for which, in series [1], the folding enthalpy was -39 kcal/mol. For the same sequence, the Tm in series [2] was 57.4 °C.
The corresponding values for GAAGACGAAAGTCAATTC ((((((....)))..))) are -15.5 kcal/mol and 32.9 °C.
Turning to GAAGACGAAAGTCATTTC ((((((....)))..))), the folding enthalpy in series [1] was -8.24 kcal/mol. Further, the Tm in series [2] is 23.9 °C.
Regarding GAAGACGAAAGTCGCTTC ((((((....)))..))), in series [1], the folding enthalpy was -22.6 kcal/mol. For the same sequence, the Tm in series [2] amounted to 47.1 °C.
GAAGATGAAAATCTTC ((((((....)))))): the folding enthalpy in series [1] is -28.1 kcal/mol. Further, the Tm in series [2] came to 48.4 °C.
Turning to GAAGCACGAAAGTGTTC (((.(((....)))))), in series [1], the folding enthalpy was -13.4 kcal/mol. For the same sequence, the Tm in series [2] amounted to 36.1 °C.
Turning to GAAGCCCCGAAAGGGTTC (((..(((....)))))), the folding enthalpy in series [1] is -14.3 kcal/mol. Besides, the Tm in series [2] came to 36.9 °C.
In the case of GAAGCCCGAAAGGGATTC (((.(((....))).))), the folding enthalpy in series [1] was -42.4 kcal/mol. Moreover, the Tm in series [2] came out at 61.4 °C.
The corresponding values for GAAGCCCGAAAGGGGTTC (((.(((....))).))) are -36.8 kcal/mol and 67.7 °C.
Turning to GAAGCCCGAAAGGGTTC (((.(((....)))))), the folding enthalpy in series [1] was -16 kcal/mol. For the same sequence, in series [2], the Tm turned out to be 47.7 °C.
As to GAAGCCGAAAGGCACTTC ((((((....)))..))), the folding enthalpy in series [1] was -12 kcal/mol. The Tm in series [2] was found to be 42.4 °C.
The corresponding values for GAAGCCGAAAGGCCATTC ((((((....)))..))) are -8.97 kcal/mol and 28 °C.
The corresponding values for GAAGCCGAAAGGCCTTC ((((((....))).))) are -16.2 kcal/mol and 48.8 °C.
Turning to GAAGCCGAAAGGCCTTTC ((((((....)))..))), the folding enthalpy in series [1] is -9.88 kcal/mol. Also, the Tm in series [2] came out at 35.9 °C.
With GAAGCCGAAAGGCGCTTC ((((((....)))..))), in series [1], the folding enthalpy was -14.1 kcal/mol. Also, in series [2], the Tm worked out at 56.2 °C.
Take GAAGCGACGAAAGTCTTC (((..(((....)))))): the folding enthalpy in series [1] was -9.61 kcal/mol. For the same sequence, the Tm in series [2] worked out at 27.9 °C.
Turning to GAAGCGCGAAAGCGTTTC (((.(((....))).))), the folding enthalpy in series [1] is -23.1 kcal/mol. The Tm in series [2] is 56 °C.
In the case of GAAGCGGGAAACCACTTC ((((.((....)).)))), in series [1], the folding enthalpy was -32.1 kcal/mol. For the same sequence, the Tm in series [2] turned out to be 41.8 °C.
On to GAAGCGGGAAACTGCTTC (((((.(....).))))), for which the folding enthalpy in series [1] is -40.4 kcal/mol. The Tm in series [2] was found to be 53 °C.
GAAGCTGGAAACGGCTTC (((((.(....).))))): the folding enthalpy in series [1] is -42.9 kcal/mol. Further, in series [2], the Tm stood at 53.4 °C.
On to GAAGCTGGAAACGGTTTC (((.(.(....).).))), for which the folding enthalpy in series [1] was -10.3 kcal/mol. In series [2], the Tm was determined as 26 °C.
The corresponding values for GAAGGACCGAAAGGTTTC (((..(((....)))))) are -10.4 kcal/mol and 24 °C.
GAAGGACGAAAGTCATTC (((.(((....))).))): the folding enthalpy in series [1] was -30.8 kcal/mol. Also, in series [2], the Tm came to 52.1 °C.
For GAAGGCGAAAGCCCTTC ((((((....))).))), the folding enthalpy in series [1] is -15.3 kcal/mol. Also, the Tm in series [2] amounted to 52.1 °C.
Turning to GAAGGCGAAAGCCCTTTC ((((((....)))..))), in series [1], the folding enthalpy was -10 kcal/mol. Also, the Tm in series [2] was 37.6 °C.
Take GAAGGCGCGAAAGCGTTC (((..(((....)))))): the folding enthalpy in series [1] was -9.37 kcal/mol. The Tm in series [2] is 30.9 °C.
Take GAAGGCGGAAACGTCTTC ((((.((....)).)))): the folding enthalpy in series [1] was -45.1 kcal/mol. In addition, in series [2], the Tm turned out to be 53.1 °C.
The corresponding values for GAAGGGGGAAACCCCTCC (.(((((....))))).) are -13.1 kcal/mol and 36.5 °C.
